Rows were chosen to be rich in hits. Some 3.5% of all compounds tested hit in one or more screens of this group.
MrgX1 PAM – positive allosteric modulators of MrgX1, primary screen, HEK293 cells, Fluo-4 calcium flux | Mas-related G-protein coupled receptor member X1 (Homo sapiens), Q96LB2 | FDSS; stronger effect = higher value | B-score at 10 µM | 310,000 tested, 0.63% active;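 active = plate-corrected calcium response at least 3 library SD above typical, normal starting fluorescence, not activating the receptor alone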;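 note: compound read alongside a low EC10 to EC30 dose of BAM8-22 agonist; peak minus trough fluorescence over baseline measured at the second addition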
Target sequence (Q96LB2 whole entry, looked up): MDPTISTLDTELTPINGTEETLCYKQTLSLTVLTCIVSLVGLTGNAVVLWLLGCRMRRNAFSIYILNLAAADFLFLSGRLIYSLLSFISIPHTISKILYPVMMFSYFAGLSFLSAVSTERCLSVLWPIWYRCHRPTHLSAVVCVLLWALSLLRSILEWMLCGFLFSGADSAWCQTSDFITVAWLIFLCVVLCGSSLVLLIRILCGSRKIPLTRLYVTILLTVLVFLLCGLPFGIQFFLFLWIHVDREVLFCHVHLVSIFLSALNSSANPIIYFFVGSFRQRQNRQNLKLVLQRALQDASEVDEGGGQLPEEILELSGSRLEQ
MrgX1 agonist – agonists of human MrgX1 receptor, primary screen, HEK293 cells, Fluo-4 calcium flux; Fluo-4 calcium fluorescence, agonist mode; stronger effect = higher value; B-score at 10 µM; 310,000 tested, 0.44% active; AID 588627, 2011;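 active = calcium response B-score plate-corrected fluorescence ratio at least 3 library SD, with starting fluorescence B-score inside 5 SD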
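System – MrgX1-expressing HEK293 cells · Incubation – cells plated overnight, dye loaded 0.5 h 37 °C, 0.5 h room temperature · Technique – kinetic Fluo-4 NW fluorescence of intracellular calcium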
RGS4 inh – RGS4 inhibitors, primary screen, cell-based, HEK293 M3R inducible RGS4, calcium flux; Fluo-4 calcium flux; stronger effect = higher value; triggered by carbachol at its EC20; 310,000 tested, 0.45% active; B-score at 10 µM;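 active = B-score, a plate-corrected calcium signal, over three deviations above library mean, with baseline fluorescence within five deviations of library mean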;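 note: RGS4 expression induced by doxycycline in cells with stable M3 receptor; B-score is computed from the integrated fluorescence ratio over baseline after carbachol; higher B-score means a larger calcium signal and so more RGS4 inhibition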
Target sequence (P49798 whole entry, looked up): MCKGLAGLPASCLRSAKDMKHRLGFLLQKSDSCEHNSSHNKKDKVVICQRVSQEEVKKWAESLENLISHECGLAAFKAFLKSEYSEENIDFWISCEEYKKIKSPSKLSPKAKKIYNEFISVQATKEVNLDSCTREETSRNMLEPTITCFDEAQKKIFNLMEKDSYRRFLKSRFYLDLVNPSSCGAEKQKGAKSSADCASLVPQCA
RGS4 pot – RGS4 potentiators or activators, primary screen, cell-based, HEK293 M3R inducible RGS4, calcium flux | B-score at 10 µM | carbachol calcium flux Fluo4; stronger effect = lower value | 310,000 tested, 0.92% active | AID 463111, 2010;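 active = B-score of the integrated calcium signal more than 4 SD below the library mean, with starting fluorescence not abnormally high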;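 note: negative B-score means reduced calcium response which marks RGS4 activation or potentiation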
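Detection: kinetic calcium fluorescence imaging with Fluo4-AM dye, 2 µM / Material: HEK293 cells with stable M3R and inducible RGS4 / Schedule: recording 10 s baseline at 1 Hz, 100 s post-agonist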
MrgX1 antagonist – antagonists of human MrgX1 receptor, primary screen, HEK293 cells, Fluo-4 calcium flux; 310,000 tested, 1.3% active; AID 588676, 2011; B-score at 10 µM; BAM8-22 antagonism; stronger effect = lower value;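 active = calcium-response B-score plate-corrected more than 3 library SD below zero, starting fluorescence within 5 deviations, no agonist response on first addition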;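 note: peak minus trough fluorescence over baseline after final BAM8-22 challenge near maximal dose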
MrgX1 allo conf – MrgX1 positive allosteric modulators, duplicate retest, confirmation, HEK293 cells, Fluo-4 calcium flux | shares compounds with MrgX1 PAM | Fluo-4 calcium fluorescence, FDSS | activation (ratio percentage), % at 10 µM | 1,200 tested, 13% active | AID 602413, 2012;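 active = ratio at least 3 SD above the weak peptide control, stable starting fluorescence, no direct agonism earlier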;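 note: compound followed by low BAM8-22 agonist challenge near EC20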
HEK293 Ca flux – nonspecific calcium signal in parental HEK293, confirmation, counter-screen for MrgX1 antagonist project, parental HEK293 cells, Fluo-4 calcium flux; 4,000 tested, 2% active; fluorescence ratio F(max-min)/F0 at 10 µM; shares compounds with MrgX1 antagonist; Fluo-4 calcium fluorescence, FDSS;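 active = duplicate-averaged calcium fluorescence ratio at least three times the standard deviation of buffer wells, a nonspecific response in parental cells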
HEK293 Ca counter – calcium response in parental HEK293 cells, primary screen, counter-screen for MrgX1 allosteric activator project, cell-based, Fluo-4 calcium flux, duplicate; shares compounds with MrgX1 antagonist; Fluo-4 fluorescence ratio; stronger effect = higher value; fluorescence ratio F(max-min)/F0 at 10 µM; 4,000 tested, 0.4% active;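 active = calcium fluorescence ratio, averaged over duplicates, at least 3 SD of the buffer-well ratio, meaning a nonspecific response in receptor-free cells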;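 note: untransfected parental HEK293 lacking MrgX1 used as counterscreen for MrgX1 allosteric activators; fluorescence change taken during the second addition on a kinetic imager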
HEK293 Ca cntr2 – calcium response in parental HEK293 cells, primary screen, counter-screen for MrgX1 agonist project, cell-based, Fluo-4 calcium flux, duplicate, agonist mode | shares compounds with MrgX1 antagonist | AID 624115, 2012 | fluorescence ratio F(max-min)/F0 at 10 µM | 4,000 tested, 8.7% active | Fluo-4 calcium fluorescence (FDSS); stronger effect = higher value;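 active = calcium fluorescence ratio at least three times the spread of buffer wells, meaning a non-specific response in parental cells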
Each line names hits and unclear results; the compound was inactive in the other large screens (follow-up assays come after a bar, where shown).

O=C(Nc1cc(C(F)(F)F)ccc1N1CCOCC1)c1ccc(F)cc1	none
CC1(C)CC[C@]2(CO)[C@@H](O)C[C@]3(C)C(=CCC4[C@@]5(C)CC[C@H](O)C(C)(C)C5CC[C@]43C)[C@@H]2C1 (stereo not given in full)	none
O=C(O)c1ccc(/C=C2/SC(=S)N(Cc3ccccc3)C2=O)cc1	none
COc1ccccc1CN(C)CC(=O)Nc1ccccc1-c1ccccc1	MrgX1 PAM 9.99 | MrgX1 allo conf inactive | HEK293 Ca flux inactive | HEK293 Ca counter inactive | HEK293 Ca cntr2 inactive
Nc1ccc2nc(SCc3cccc(F)c3)sc2c1	MrgX1 PAM 9.18 | MrgX1 allo conf inactive | HEK293 Ca flux inactive | HEK293 Ca counter inactive | HEK293 Ca cntr2 inactive
O=C(Nc1ccccc1F)Oc1cccc(OC(=O)Nc2ccccc2F)c1	MrgX1 PAM 7.5 | MrgX1 allo conf inactive | HEK293 Ca flux inactive | HEK293 Ca counter inactive | HEK293 Ca cntr2 inactive
O=C(CCc1c[nH]c2ccccc12)NC(Cc1ccccc1)C(=O)O (stereo not given)	none
COc1ccc(CCNC(=S)NNC(=O)c2c(Br)c(C)nn2C)cc1OC	none
Cc1cccc(C(=O)Nc2ccc(C(=O)/C=C/c3cccnc3)cc2)c1	none
NC(=O)c1ccsc1NC(=O)COC(=O)Cc1c[nH]c2ccccc12	MrgX1 PAM 8.87 | MrgX1 allo conf 26.8% | HEK293 Ca flux inactive | HEK293 Ca counter inactive | HEK293 Ca cntr2 inactive
Cc1ccccc1CCNC(=O)Cn1ccc2cc(S(=O)(=O)N3CCCC3)ccc21	MrgX1 PAM 7.1 | MrgX1 allo conf inactive | HEK293 Ca flux inactive | HEK293 Ca counter inactive | HEK293 Ca cntr2 inactive
O=C(CSc1nc2ccccc2c(=O)n1Cc1ccco1)c1ccccc1	none
NC(=O)C1CCN(c2cc(Cl)nc(N)n2)CC1	none
CC(/C=C/c1ccc2c(c1)OCO2)=N/NC(=O)c1ccc(C)nc1	none
O=Cc1ccccc1-c1cn(CCCOCc2ccccc2)nn1	none
CCOC(=O)c1c(-c2ccc(C)cc2)csc1NC(=O)C1CCCO1 (stereo not given)	MrgX1 PAM 13 | MrgX1 allo conf 19% | HEK293 Ca flux inactive | HEK293 Ca counter inactive | HEK293 Ca cntr2 inactive
CCOC(=O)c1c(-c2ccc(OC)cc2)csc1NC(=O)C1CCCO1 (stereo not given)	MrgX1 PAM 24 | MrgX1 allo conf inactive | HEK293 Ca flux inactive | HEK293 Ca counter inactive | HEK293 Ca cntr2 inactive
Cc1cc(C)c2sc(NC(=O)c3ccc([N+](=O)[O-])o3)nc2c1	MrgX1 PAM 20.5 | MrgX1 allo conf inactive | HEK293 Ca flux inactive | HEK293 Ca counter inactive | HEK293 Ca cntr2 inactive
N#CC(C#N)=C1NC(N)=C(C#N)C(c2ccccc2)=C1C#N	none
O=C(c1cc2nc(-c3ccc(F)cc3)cc(C(F)(F)F)n2n1)N1CCCCC1c1cccnc1 (stereo not given)	MrgX1 PAM 7.1 | MrgX1 allo conf inactive | HEK293 Ca flux inactive | HEK293 Ca counter inactive | HEK293 Ca cntr2 inactive
COc1cccc(OC)c1C(=O)Nc1cccc(-c2nc3ccccc3[nH]2)c1	MrgX1 PAM 7.1 | MrgX1 allo conf inactive | HEK293 Ca flux inactive | HEK293 Ca counter inactive | HEK293 Ca cntr2 inactive
CC1(C)CC(=O)c2sc(NS(=O)(=O)c3ccc(Br)cc3)nc2C1	MrgX1 PAM 13.4 | MrgX1 allo conf inactive | HEK293 Ca flux inactive | HEK293 Ca counter inactive | HEK293 Ca cntr2 inactive
Cc1cc(NC(=O)c2cccc(S(=O)(=O)N3CC(c4ccccc4)CC3=O)c2)no1 (stereo not given)	MrgX1 PAM 8.26 | MrgX1 allo conf inactive | HEK293 Ca flux inactive | HEK293 Ca counter inactive | HEK293 Ca cntr2 inactive
O=C(CCc1ccccc1)Nc1nc2n(n1)C(c1ccccc1)CC(=O)N2 (stereo not given)	MrgX1 PAM 21 | MrgX1 allo conf inactive | HEK293 Ca flux inactive | HEK293 Ca counter inactive | HEK293 Ca cntr2 inactive

Assay outcomes as filed in PubChem.
